Measured values gathered from unrelated publications.
Protocols differ between the studies behind these lines.
Observed: microbial growth

SMILES	organism	assay	test system	conditions	measurement	result
CC(C)CCCCCCCCCCCCCCc1cc(O)cc(O)c1	Bacillus subtilis				IC50	10.2 µM
CCCCCC/C=C\CCCCCCCCCC(=O)NP(=O)(O)O	Bacillus subtilis		ATCC23857		MIC	100 µg/mL
CCCCCCCCCCCCCCCCCCCCc1cc(O)cc(O)c1	Bacillus subtilis				IC50	> 200 µM
CCC[C@H]1CN(c2cccc(OC(F)(F)F)c2)C(=O)CN1Cc1cncn1Cc1ccc(Br)cc1	Cryptococcus neoformans	broth dilution			MIC	3 to 6 µM
O=C(NN=Cc1ccc(O)c(Br)c1)c1cccc(Br)c1	Cryptococcus neoformans	broth dilution			MIC	0.3 µg/mL
O=C(CCCCc1ccccc1)CP(=O)(O)O	Bacillus subtilis		ATCC23857		MIC	> 200 µg/mL
CC1(C)S[C@@H]2[C@H](NC(=O)[C@H](N)c3ccccc3)C(=O)N2[C@H]1C(=O)O	Proteus vulgaris	well diffusion	ATCC13315	60000 µg/mL	inhibition zone	25 mm
Cc1c(NN=C(C#N)C2=NC(=O)CS2)c(=O)n(-c2ccccc2)n1C	Bacillus subtilis	well diffusion		100000 µg/mL	inhibition zone	26 mm
CCCCCCCC/C=C\CCCCCCCCNC(=O)CP(=O)(O)O	Bacillus subtilis		ATCC23857		MIC	200 µg/mL
CC(=O)C1=C(O)C(CC(C)C)NC1=O (stereo not drawn)	Proteus vulgaris		ATCC33420		MIC	> 200 µg/mL
CCCCCC/C=C\CCCCCCCCCC(=O)CP(=O)(O)O	Bacillus subtilis		ATCC23857		MIC	25 µg/mL
CCOC(=O)c1ccccc1S(=O)(=O)NC(=O)Nc1nc(Cl)cc(OC)n1	Nakaseomyces glabratus	broth dilution		48 h	MIC50	5.6 µM
O=C(CCCCCCCCCCOc1ccccc1)CP(=O)(O)O	Bacillus subtilis		ATCC23857		MIC	> 200 µg/mL
CC(C)C(C)CCCCCCCCCCCc1cc(O)cc(O)c1 (stereo not drawn)	Bacillus subtilis				IC50	11.4 µM
CC[C@H](C)C[C@H](C)CCCCCCCCC(=O)N[C@H]1C[C@@H](O)[C@@H](NCCN)NC(=O)[C@@H]2[C@@H](O)CCN2C(=O)[C@H]([C@H](O)CCN)NC(=O)[C@H]([C@H](O)[C@@H](O)c2ccc(O)cc2)NC(=O)[C@@H]2C[C@@H](O)CN2C(=O)[C@H]([C@@H](C)O)NC1=O	Nakaseomyces glabratus	broth dilution	MY1381		MIC50	0.125 µg/mL
